{"source": "paper PMC5812400", "about": "(ESMO Open, 2018)", "system": "adult patients with advanced non-haematological malignancies", "experiment": "Safety and tolerability", "format": "in vivo, human", "procedure,_shortened": "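Patients on milled oral capsules, fasted, in 28-day cycles. AEs and SAEs recorded from first dose through 30 days after last dose. Graded by NCI CTCAE v4.03 and coded to MedDRA v19.0. Relatedness to study drug judged by investigator.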", "data": [{"smiles": "CC(C)n1nc(-c2ccc3oc(N)nc3c2)c2c(N)ncnc21", "note": "[TAK-228, Sapanisertib]", "values": [{"measurement": "AE resulting in TAK-228 discontinuation", "setting": "QD 3 mg (n=11)", "result": "0 n (%)"}, {"measurement": "Drug-related AE", "setting": "QD 3 mg (n=11)", "result": "10 (91) n (%)"}, {"measurement": "Drug-related AE: Abdominal pain", "setting": "QD 3 mg (n=11)", "result": "2 (18) n (%)"}, {"measurement": "Drug-related AE: Decreased appetite", "setting": "QD 3 mg (n=11)", "result": "3 (27) n (%)"}, {"measurement": "Drug-related AE: Diarrhoea", "setting": "QD 3 mg (n=11)", "result": "2 (18) n (%)"}, {"measurement": "Drug-related AE: Fatigue", "setting": "QD 3 mg (n=11)", "result": "6 (55) n (%)"}, {"measurement": "Drug-related AE: Hyperglycaemia", "setting": "QD 3 mg (n=11)", "result": "2 (18) n (%)"}, {"measurement": "Drug-related AE: Nausea", "setting": "QD 3 mg (n=11)", "result": "4 (36) n (%)"}, {"measurement": "Drug-related AE: Pruritus", "setting": "QD 3 mg (n=11)", "result": "4 (36) n (%)"}, {"measurement": "Drug-related AE: Rash", "setting": "QD 3 mg (n=11)", "result": "1 (9) n (%)"}, {"measurement": "Drug-related AE: Rash (maculopapular)", "setting": "QD 3 mg (n=11)", "result": "4 (36) n (%)"}, {"measurement": "Drug-related AE: Stomatitis", "setting": "QD 3 mg (n=11)", "result": "1 (9) n (%)"}, {"measurement": "Drug-related AE: Vomiting", "setting": "QD 3 mg (n=11)", "result": "1 (9) n (%)"}, {"measurement": "Drug-related SAE", "setting": "QD 3 mg (n=11)", "result": "0 n (%)"}, {"measurement": "Drug-related grade ≥3 AE", "setting": "QD 3 mg (n=11)", "result": "5 (46) n (%)"}, {"measurement": "Grade ≥3 AE", "setting": "QD 3 mg (n=11)", "result": "6 (55) n (%)"}, {"measurement": "Grade ≥3 AE: Abdominal pain", "setting": "QD 3 mg (n=11)", "result": "1 (9) n (%)"}, {"measurement": "Grade ≥3 AE: Anaemia", "setting": "QD 3 mg (n=11)", "result": "0 n (%)"}, {"measurement": "Grade ≥3 AE: Blood phosphorus decreased", "setting": "QD 3 mg (n=11)", "result": "1 (9) n (%)"}, {"measurement": "Grade ≥3 AE: Diarrhoea", "setting": "QD 3 mg (n=11)", "result": "1 (9) n (%)"}, {"measurement": "Grade ≥3 AE: Fatigue", "setting": "QD 3 mg (n=11)", "result": "0 n (%)"}, {"measurement": "Grade ≥3 AE: Hyperglycaemia", "setting": "QD 3 mg (n=11)", "result": "1 (9) n (%)"}, {"measurement": "Grade ≥3 AE: Hyponatraemia", "setting": "QD 3 mg (n=11)", "result": "1 (9) n (%)"}, {"measurement": "Grade ≥3 AE: Rash macular", "setting": "QD 3 mg (n=11)", "result": "1 (9) n (%)"}, {"measurement": "On-study deaths", "setting": "QD 3 mg (n=11)", "result": "0 n (%)"}, {"measurement": "SAE", "setting": "QD 3 mg (n=11)", "result": "3 (27) n (%)"}, {"measurement": "AE resulting in TAK-228 discontinuation", "setting": "QD 4 mg (n=6)", "result": "1 (17) n (%)"}, {"measurement": "Drug-related AE", "setting": "QD 4 mg (n=6)", "result": "6 (100) n (%)"}, {"measurement": "Drug-related AE: Abdominal pain", "setting": "QD 4 mg (n=6)", "result": "1 (17) n (%)"}, {"measurement": "Drug-related AE: Decreased appetite", "setting": "QD 4 mg (n=6)", "result": "2 (33) n (%)"}, {"measurement": "Drug-related AE: Diarrhoea", "setting": "QD 4 mg (n=6)", "result": "3 (50) n (%)"}, {"measurement": "Drug-related AE: Fatigue", "setting": "QD 4 mg (n=6)", "result": "4 (67) n (%)"}, {"measurement": "Drug-related AE: Hyperglycaemia", "setting": "QD 4 mg (n=6)", "result": "1 (17) n (%)"}, {"measurement": "Drug-related AE: Nausea", "setting": "QD 4 mg (n=6)", "result": "1 (17) n (%)"}, {"measurement": "Drug-related AE: Pruritus", "setting": "QD 4 mg (n=6)", "result": "3 (50) n (%)"}, {"measurement": "Drug-related AE: Rash", "setting": "QD 4 mg (n=6)", "result": "2 (33) n (%)"}, {"measurement": "Drug-related AE: Rash (maculopapular)", "setting": "QD 4 mg (n=6)", "result": "0 n (%)"}, {"measurement": "Drug-related AE: Stomatitis", "setting": "QD 4 mg (n=6)", "result": "2 (33) n (%)"}, {"measurement": "Drug-related AE: Vomiting", "setting": "QD 4 mg (n=6)", "result": "1 (17) n (%)"}, {"measurement": "Drug-related SAE", "setting": "QD 4 mg (n=6)", "result": "0 n (%)"}, {"measurement": "Drug-related grade ≥3 AE", "setting": "QD 4 mg (n=6)", "result": "5 (83) n (%)"}, {"measurement": "Grade ≥3 AE", "setting": "QD 4 mg (n=6)", "result": "6 (100) n (%)"}, {"measurement": "Grade ≥3 AE: Abdominal pain", "setting": "QD 4 mg (n=6)", "result": "0 n (%)"}, {"measurement": "Grade ≥3 AE: Anaemia", "setting": "QD 4 mg (n=6)", "result": "0 n (%)"}, {"measurement": "Grade ≥3 AE: Blood phosphorus decreased", "setting": "QD 4 mg (n=6)", "result": "0 n (%)"}, {"measurement": "Grade ≥3 AE: Diarrhoea", "setting": "QD 4 mg (n=6)", "result": "0 n (%)"}, {"measurement": "Grade ≥3 AE: Fatigue", "setting": "QD 4 mg (n=6)", "result": "2 (33) n (%)"}, {"measurement": "Grade ≥3 AE: Hyperglycaemia", "setting": "QD 4 mg (n=6)", "result": "1 (17) n (%)"}, {"measurement": "Grade ≥3 AE: Hyponatraemia", "setting": "QD 4 mg (n=6)", "result": "1 (17) n (%)"}, {"measurement": "Grade ≥3 AE: Rash macular", "setting": "QD 4 mg (n=6)", "result": "1 (17) n (%)"}, {"measurement": "On-study deaths", "setting": "QD 4 mg (n=6)", "result": "1 (17) n (%)"}, {"measurement": "SAE", "setting": "QD 4 mg (n=6)", "result": "2 (33) n (%)"}, {"measurement": "AE resulting in TAK-228 discontinuation", "setting": "QD Total (n=17)", "result": "1 (6) n (%)"}, {"measurement": "Drug-related AE", "setting": "QD Total (n=17)", "result": "16 (94) n (%)"}, {"measurement": "Drug-related AE: Abdominal pain", "setting": "QD Total (n=17)", "result": "3 (18) n (%)"}, {"measurement": "Drug-related AE: Decreased appetite", "setting": "QD Total (n=17)", "result": "5 (29) n (%)"}, {"measurement": "Drug-related AE: Diarrhoea", "setting": "QD Total (n=17)", "result": "5 (29) n (%)"}, {"measurement": "Drug-related AE: Fatigue", "setting": "QD Total (n=17)", "result": "10 (59) n (%)"}, {"measurement": "Drug-related AE: Hyperglycaemia", "setting": "QD Total (n=17)", "result": "3 (18) n (%)"}, {"measurement": "Drug-related AE: Nausea", "setting": "QD Total (n=17)", "result": "5 (29) n (%)"}, {"measurement": "Drug-related AE: Pruritus", "setting": "QD Total (n=17)", "result": "7 (41) n (%)"}, {"measurement": "Drug-related AE: Rash", "setting": "QD Total (n=17)", "result": "3 (18) n (%)"}, {"measurement": "Drug-related AE: Rash (maculopapular)", "setting": "QD Total (n=17)", "result": "4 (24) n (%)"}, {"measurement": "Drug-related AE: Stomatitis", "setting": "QD Total (n=17)", "result": "3 (18) n (%)"}, {"measurement": "Drug-related AE: Vomiting", "setting": "QD Total (n=17)", "result": "2 (12) n (%)"}, {"measurement": "Drug-related SAE", "setting": "QD Total (n=17)", "result": "0 n (%)"}, {"measurement": "Drug-related grade ≥3 AE", "setting": "QD Total (n=17)", "result": "10 (59) n (%)"}, {"measurement": "Grade ≥3 AE", "setting": "QD Total (n=17)", "result": "12 (71) n (%)"}, {"measurement": "Grade ≥3 AE: Abdominal pain", "setting": "QD Total (n=17)", "result": "1 (6) n (%)"}, {"measurement": "Grade ≥3 AE: Anaemia", "setting": "QD Total (n=17)", "result": "0 n (%)"}, {"measurement": "Grade ≥3 AE: Blood phosphorus decreased", "setting": "QD Total (n=17)", "result": "1 (6) n (%)"}, {"measurement": "Grade ≥3 AE: Diarrhoea", "setting": "QD Total (n=17)", "result": "1 (6) n (%)"}, {"measurement": "Grade ≥3 AE: Fatigue", "setting": "QD Total (n=17)", "result": "2 (12) n (%)"}, {"measurement": "Grade ≥3 AE: Hyperglycaemia", "setting": "QD Total (n=17)", "result": "2 (12) n (%)"}, {"measurement": "Grade ≥3 AE: Hyponatraemia", "setting": "QD Total (n=17)", "result": "2 (12) n (%)"}, {"measurement": "Grade ≥3 AE: Rash macular", "setting": "QD Total (n=17)", "result": "2 (12) n (%)"}, {"measurement": "On-study deaths", "setting": "QD Total (n=17)", "result": "1 (6) n (%)"}, {"measurement": "SAE", "setting": "QD Total (n=17)", "result": "5 (29) n (%)"}, {"measurement": "Asthaenic conditions, patients", "setting": "QD arm", "result": 59, "unit": "%"}, {"measurement": "Drug-related AE of any grade: decreased appetite", "setting": "QD arm", "result": 29, "unit": "%"}, {"measurement": "Drug-related AE of any grade: diarrhoea", "setting": "QD arm", "result": 29, "unit": "%"}, {"measurement": "Drug-related AE of any grade: fatigue", "setting": "QD arm", "result": 59, "unit": "%"}, {"measurement": "Drug-related AE of any grade: nausea", "setting": "QD arm", "result": 29, "unit": "%"}, {"measurement": "Drug-related AE of any grade: pruritus", "setting": "QD arm", "result": 41, "unit": "%"}, {"measurement": "Grade ≥3 AE: Fatigue", "setting": "QD arm", "result": 12, "unit": "%"}, {"measurement": "Grade ≥3 AE: Hyperglycaemia", "setting": "QD arm", "result": 12, "unit": "%"}, {"measurement": "Grade ≥3 AE: Hyponatraemia", "setting": "QD arm", "result": 12, "unit": "%"}, {"measurement": "Grade ≥3 AE: macular rash", "setting": "QD arm", "result": 12, "unit": "%"}, {"measurement": "SAEs, patients", "setting": "QD arm", "result": 29, "unit": "%"}, {"measurement": "Incidence of grade ≥3 drug-related AEs", "setting": "QD milled TAK-228", "result": 59, "unit": "%"}, {"measurement": "AE resulting in TAK-228 discontinuation", "setting": "QW 20 mg (n=7)", "result": "0 n (%)"}, {"measurement": "Drug-related AE", "setting": "QW 20 mg (n=7)", "result": "5 (71) n (%)"}, {"measurement": "Drug-related AE: Asthaenia", "setting": "QW 20 mg (n=7)", "result": "1 (14) n (%)"}, {"measurement": "Drug-related AE: Decreased appetite", "setting": "QW 20 mg (n=7)", "result": "1 (14) n (%)"}, {"measurement": "Drug-related AE: Dehydration", "setting": "QW 20 mg (n=7)", "result": "1 (14) n (%)"}, {"measurement": "Drug-related AE: Diarrhoea", "setting": "QW 20 mg (n=7)", "result": "4 (57) n (%)"}]}]}
